As a reminder, the IC50 is the concentration needed to halve the response being measured. As usually defined, the solubility is the dissolved amount per volume that the medium holds. High values mean much dissolved substance, low ones little dissolved substance.

Data set [1] is described as follows: Ratio of aqueous solubility of compound to aqueous solubility of paclitaxel. It is filed as physicochemical. The following applies: buffer.
Data set [2] relates to MCF7. Nature of the data set: Cytotoxicity against human MCF7 cells assessed as cell viability measured after 72 hrs by MTS assay. The data set is classed as functional, cell-based. The settings on record: MCF7, 72 h. An outline of the steps:
(§1)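 MCF-7 and HeLa cells seeded at 4×10^3 cells/well 24 h before treatment, then exposed to compounds for 48 h or 72 h. Viability measured by MTS assay and IC50 derived; top concentration tested 1 µM.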

The test system of data set [3] is HeLa. Nature of the data set: Cytotoxicity against human HeLa cells assessed as cell viability measured after 72 hrs by MTS assay. It is filed as functional, cell-based. An outline of the steps: as §1
A general note: Formazan colour is commonly taken as a measure of viable cells.

Data set [4] can be described thus: Aqueous solubility of the compound. It is filed as physicochemical.
Data set [5] relates to HeLa. Nature of the data set: Cytotoxicity against human HeLa cells assessed as cell viability measured after 48 hrs by MTS assay. It is filed as functional, cell-based. The method, boiled down: as §1
Data set [6] has as its system MCF7. Nature of the data set: Cytotoxicity against human MCF7 cells assessed as cell viability measured after 48 hrs by MTS assay. The data set is classed as functional, cell-based. The following applies: MCF7, 48 h. An outline of the steps:
as §1

The nature of data set [7]: Toxicity in mouse. It is filed as organism-based. The settings on record: in vivo.
Data set [8] relates to Mus musculus. Nature of the data set: Toxicity in mouse allografted with mouse S180 cells assessed as change in body weight at 25 mg/kg, iv administered 4 time a day post 24 hrs of tumor implantation measured after 10 days (reference value: -2.8%). The following applies: in vivo, 240 h. The data set is classed as organism-based, CCRF S-180.
The test system of data set [9] is Mus musculus. In words: Acute toxicity in mouse allografted with mouse S180 cells at 60 mg/kg, iv administered 4 times per day post 24 hrs of tumor implantation measured after 24 hrs. The data set is classed as organism-based, CCRF S-180. The settings on record: in vivo.
In data set [10] the test system is CCRF S-180. Nature of the data set: Antitumor activity against mouse S180 cells allografted in mouse assessed as tumor weight at 25 mg/kg, iv administered 4 time a day post 24 hrs of tumor implantation measured after 10 days (reference value: 7.35g). It is filed as functional.
For data set [11], the system named is CCRF S-180. Nature of the data set: Antitumor activity against mouse S180 cells allografted in mouse assessed as tumor growth inhibition at 25 mg/kg, iv administered 4 time a day post 24 hrs of tumor implantation measured after 10 days. The data set is classed as functional. The settings on record: CCRF S-180, iv, read-out: TGI.
For the next data set, the system named is Plasma. In words: Metabolic stability in mouse plasma assessed as paclitaxel release at 37 degC in presence of dithiotheitol measured after 10 min. The data set is classed as ADME, cell-free. An outline of the steps:
(§2)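 Compound incubated in mouse plasma at 37 °C for up to 48 h. Remaining compound and released paclitaxel measured at intervals, expressed as detected concentration divided by total concentration. In a separate incubation, 10 mM dithiothreitol was added.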

The subject of data set [12] is Mus musculus. Nature of the data set: Toxicity in mouse allografted with mouse S180 cells assessed as mortality at 25 mg/kg, iv administered 4 time a day post 24 hrs of tumor implantation. It is filed as organism-based, CCRF S-180. The following applies: in vivo. The method, boiled down: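 S-180 cells were implanted subcutaneously in mice, 8 per group. Starting 24 h later, dosing was iv every other day for 4 doses, with dose expressed as paclitaxel-equivalent. Prodrug vehicle was 5% glucose. Paclitaxel was given in cremophor/ethanol (50%/50%) diluted 10-fold with 5% glucose. Vehicle controls received 5% glucose. Deaths were counted up to day 10.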

Data set [13] can be described thus: Metabolic stability in mouse plasma assessed as compound degradation at 37 degC measured after 10 hrs. It is filed as ADME, cell-free. The settings on record: read-out: Drug degradation. The method, boiled down:
as §2

Data set [14] deals with Mus musculus. Nature of the data set: Acute toxicity in mouse allografted with mouse S180 cells assessed as mouse survival at 90 mg/kg, iv administered 4 times per day post 24 hrs of tumor implantation. The settings on record: in vivo. The data set is classed as organism-based, CCRF S-180.
A short description of data set [15]: Chemical stability of the compound assessed as paclitaxel release in presence of FBS measured after 5 hrs by HPLC analysis. It is filed as physicochemical. The settings on record: cattle. The method, boiled down: (§3)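 Compound solution added to fetal bovine serum (400 µl into 3600 µl) and incubated at 37 °C. At set time points, 100 µl aliquots were quenched with 300 µl acetonitrile and centrifuged 5 min at 10,000 rpm. Supernatant analysed by HPLC for intact prodrug and released paclitaxel.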

Data set [16] has as its system HeLa. In words: Cytotoxicity against human HeLa cells at 1 uM by MTS assay. The data set is classed as functional, cell-based. An outline of the steps: as §1
Data set [17] is described as follows: Chemical stability of the compound assessed as compound degradation in presence of FBS measured after 4 hrs by HPLC analysis. The data set is classed as physicochemical. The settings on record: cattle. An outline of the steps: as §3
Data set [18] in a line: Chemical stability of the compound assessed as paclitaxel release in presence of FBS measured after 4 hrs by HPLC analysis. It is filed as physicochemical. The settings on record: cattle. The method, boiled down:
as §3

The subject of data set [19] is MCF7. Nature of the data set: Cytotoxicity against human MCF7 cells at 1 uM by MTS assay. It is filed as functional, cell-based. The method, boiled down: as §1

In brackets after ≈: the same amount, converted by molar mass. Activity calls are given as the source filed them. No cut-off for these calls is given here. A value given as a limit tells only on which side of the number the result lay.

Take `CC(=O)O[C@H]1C(=O)[C@@]2(C)[C@H]([C@H](OC(=O)c3ccccc3)[C@]3(O)C[C@H](OC(=O)[C@H](OC(=O)CN4CCOCC4)[C@@H](NC(=O)c4ccccc4)c4ccccc4)C(C)=C1C3(C)C)[C@]1(OC(C)=O)CO[C@@H]1C[C@@H]2O`: the Ratio in [1] worked out at 400. For the same molecule, the IC50 in the data set on MCF7 [2] was found to be 3.49 nM; in the data set on HeLa [3], 22.9 nM; with HeLa [5] it was 49.2 nM; in the data set on MCF7 [6] it was 12 nM. In data set [4], this molecule registered a solubility of 100 µg/mL (≈ 102 µM).
On to `CC(=O)O[C@H]1C(=O)[C@@]2(C)[C@H]([C@H](OC(=O)c3ccccc3)[C@]3(O)C[C@H](OC(=O)[C@H](O)[C@@H](NC(=O)c4ccccc4)c4ccccc4)C(C)=C1C3(C)C)[C@]1(OC(C)=O)CO[C@@H]1C[C@@H]2O` [PACLITAXEL], for which the IC50 is 1.25 nM with MCF7 [2], 12.6 nM with HeLa [3], 23.3 nM in the data set on HeLa [5] and 3.1 nM in the data set with MCF7 [6]. The same molecule returned an MTD in data set [7] of 30 mg/kg. In addition, the Activity in the data set on Mus musculus [8] is -28.1%; with Mus musculus [9] it was “Toxic”; with CCRF S-180 [10], 3.34 g. In addition, in the data set on CCRF S-180 [11], the inhibition in vivo at 25 mg/kg came out at 56%.
`CC(=O)O[C@H]1C(=O)[C@@]2(C)[C@H]([C@H](OC(=O)c3ccccc3)[C@]3(O)C[C@H](OC(=O)[C@H](OC(=O)OCCSSCC(=O)N[C@H](CC(=O)NCCN4CCOCC4)C(=O)NCCN4CCOCC4)[C@@H](NC(=O)c4ccccc4)c4ccccc4)C(C)=C1C3(C)C)[C@]1(OC(C)=O)CO[C@@H]1C[C@@H]2O`: the Ratio in data set [1] stood at 20000. Moreover, the IC50 was 4.07 nM in the data set with MCF7 [2], 14 nM in the data set with HeLa [3], 20.6 nM with HeLa [5] and 7.45 nM with MCF7 [6]. Also, the Drug metabolism result in the data set with Plasma is given as “metabolite_detected”. Further, the Activity result is given as “Non-toxic” in the data set on Mus musculus [12], -16.1% in the data set with Mus musculus [8] and 3.43 g with CCRF S-180 [10]. Besides, the metabolised at 10 h in [13] worked out at 100%. Further, in data set [4], the solubility came to 5000 µg/mL (≈ 3600 µM). In addition, the Survival in the data set with Mus musculus [14] came to 1 weeks. The inhibition in vivo at 25 mg/kg in the data set with CCRF S-180 [11] came out at 54%.
Regarding `CC(=O)O[C@H]1C(=O)[C@@]2(C)[C@H]([C@H](OC(=O)c3ccccc3)[C@]3(O)C[C@H](OC(=O)[C@H](OC(=O)CCC(=O)NCCN4CCOCC4)[C@@H](NC(=O)c4ccccc4)c4ccccc4)C(C)=C1C3(C)C)[C@]1(OC(C)=O)CO[C@@H]1C[C@@H]2O`, the Ratio in [1] was 2000. Moreover, the IC50 stood at 0.74 nM in the data set on MCF7 [2], 14.6 nM in the data set with HeLa [3], 19.8 nM in the data set with HeLa [5] and 4.23 nM in the data set on MCF7 [6]. In addition, in [4], the solubility was 500 µg/mL (≈ 469 µM). Moreover, in [15], the Drug metabolism result is “metabolite_detected”.
As to `CC(=O)O[C@H]1C(=O)[C@@]2(C)[C@H]([C@H](OC(=O)c3ccccc3)[C@]3(O)C[C@H](OC(=O)[C@H](OC(=O)NCCN4CCOCC4)[C@@H](NC(=O)c4ccccc4)c4ccccc4)C(C)=C1C3(C)C)[C@]1(OC(C)=O)CO[C@@H]1C[C@@H]2O`, the Ratio in [1] worked out at 2000. Further, the IC50 in the data set on MCF7 [2], with HeLa [3], in the data set with HeLa [5] and in the data set with MCF7 [6] was greater than 1000 nM in each case. For the same molecule, the outcome in the data set on HeLa [16] and in the data set with MCF7 [19] was inactive. The same molecule yielded a solubility in data set [4] of 500 µg/mL (≈ 495 µM). Also, in data set [17], the Stability entry is recorded as “Unstable”. Besides, in [18], the Drug metabolism result is given as “metabolite_notdetected”.
